Assay results collected from several papers.
Compare with care: the assays were run in different laboratories. pIC50: −log10 of the molar value.
Read-out: cell growth or viability

COC1=C2C[C@@H](C)C[C@H](OC)[C@H](O)[C@@H](C)/C=C(\C)[C@H](OC(N)=O)[C@@H](OC)/C=C\C=C(/C)C(=O)NC(=C(c3ccccc3)C1=O)C2=O  pIC50 (ARPE-19; MTT): 5.08
COc1c2c(cc3c1OCO3)[C@]13C=C[C@H](OC)C[C@@H]1[N@](C2)C[C@H]3OC(=O)c1ccoc1  pIC50 (PANC-1; WST-1): < 5.00
COc1cc(C(=O)c2cc3cc(N)cc(OC)c3s2)cc(OC)c1OC  pIC50 (human Lymphocyte; MTT; 72 h): < 4.70
CCCc1cc(=O)n2nc(NCc3c(F)cc(Cl)cc3F)c(C#N)c2[nH]1  pIC50 (CAL-51; ATP luminescence; 72 h): < 4.30
COC1=C2C[C@@H](C)C[C@H](OC)[C@H](O)[C@@H](C)/C=C(\C)[C@H](OC(N)=O)[C@@H](OC)/C=C\C=C(/C)C(=O)NC(=C(C)C1=O)C2=O  pIC50 (ARPE-19; MTT): < 4.70
C=CC(=O)Nc1cc(Nc2nccc(-c3cn(C)c4ccccc34)n2)c(OC)cc1N(C)CCN(C)C  GI50 (BaF3; 72 h): 2.76 µM
C1COCCN1.COc1ccc(/C=C\c2cc(I)c(OC)c(I)c2)cc1OP(=O)(O)O  GI50 (SF-268; SRB; 48 h): 0.054 µg/mL
COc1c2c(cc3c1OCO3)[C@]13C=C[C@H](OC)C[C@@H]1[N@](C2)C[C@H]3OC(=O)c1ccco1  pIC50 (PANC-1; WST-1): < 5.00
